Laboratory results taken from ChEMBL document CHEMBL4118083, “Synthesis and anti-oxidant activity evaluation of (±)-Anastatins A, B and their analogs” (Eur J Med Chem, 2017).
Activity calls are given as the source filed them. The rule behind the calls is not given here.

Columns and labels:
[1] = Antioxidant activity assessed as vitamin-c equivalents of ferric ion reducing activity by measuring Fe2+ levels using Fe3+-TPTZ by FRAP assay; format: functional
Summary of the method: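 Ferric-TPTZ complex reduced to ferrous form, per earlier-described method. Calibration curve from serial dilution of vitamin C standard (100-600 […] as printed). Compound reducing power expressed as vitamin C equivalents, calculated from three independent experiments.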

PC-12 [2] = experiment: Cytoprotective activity against H2O2-induced apoptosis in rat PC12 cells assessed as necrotic cells at 10 uM preincubated for 0.5 hrs followed by H2O2 addition measured after 2 hrs by Annexin V-FITC/propidium iodide staining based flow cytometry (reference value: 2%); format: functional
PC-12 [3] = experiment: Cytoprotective activity against H2O2-induced apoptosis in rat PC12 cells assessed as late apoptotic cells at 10 uM preincubated for 0.5 hrs followed by H2O2 addition measured after 2 hrs by Annexin V-FITC/propidium iodide staining based flow cytometry (reference value: 57.5%); format: functional
PC-12 [4] = experiment: Cytoprotective activity against H2O2-induced oxidative damage in rat PC12 cells assessed as reduction in morphological changes by measuring cell shrinkage at 10 to 100 uM preincubated for 0.5 hrs followed by H2O2 addition measured after 2 hrs; format: functional, cell-based
Summary of the method: (§1)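 PC12 cells plated 5×10^5 cells/well and grown 24 h, then given test agent (10 and 100 µM) for 0.5 h before 100 µM H2O2 for 2 h. Controls received medium with 0.1% DMSO. Cell shrinkage and blebbing were inspected by microscopy at 200×.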

PC-12 [5] = experiment: Cytoprotective activity against H2O2-induced apoptosis in rat PC12 cells assessed as live cells at 100 uM preincubated for 0.5 hrs followed by H2O2 addition measured after 2 hrs by Annexin V-FITC/propidium iodide staining based flow cytometry (reference value: 37.3%); format: functional
PC-12 [6] = experiment: Cytoprotective activity against H2O2-induced oxidative damage in rat PC12 cells assessed as reduction in morphological changes by measuring membrane blebbing at 10 to 100 uM preincubated for 0.5 hrs followed by H2O2 addition measured after 2 hrs; format: functional, cell-based; summary of the method: as §1
PC-12 [7] = experiment: Cytoprotective activity against H2O2-induced apoptosis in rat PC12 cells assessed as early apoptotic cells at 10 uM preincubated for 0.5 hrs followed by H2O2 addition measured after 2 hrs by Annexin V-FITC/propidium iodide staining based flow cytometry (reference value: 3.2%); format: functional
PC-12 [8] = experiment: Cytoprotective activity against H2O2-induced apoptosis in rat PC12 cells assessed as apoptotic cells at 100 uM preincubated for 0.5 hrs followed by H2O2 addition measured after 2 hrs by Annexin V-FITC/propidium iodide staining based flow cytometry (reference value: 60.7%); format: functional
PC-12 [9] = experiment: Cytoprotective activity against H2O2-induced apoptosis in rat PC12 cells assessed as necrotic cells at 100 uM preincubated for 0.5 hrs followed by H2O2 addition measured after 2 hrs by Annexin V-FITC/propidium iodide staining based flow cytometry (reference value: 2%); format: functional
PC-12 [10] = experiment: Cytoprotective activity against H2O2-induced apoptosis in rat PC12 cells assessed as live cells at 10 uM preincubated for 0.5 hrs followed by H2O2 addition measured after 2 hrs by Annexin V-FITC/propidium iodide staining based flow cytometry (reference value: 37.3%); format: functional
PC-12 [11] = experiment: Cytoprotective activity against H2O2-induced apoptosis in rat PC12 cells assessed as early apoptotic cells at 100 uM preincubated for 0.5 hrs followed by H2O2 addition measured after 2 hrs by Annexin V-FITC/propidium iodide staining based flow cytometry (reference value: 3.2%); format: functional
PC-12 [12] = experiment: Cytoprotective activity against H2O2-induced apoptosis in rat PC12 cells assessed as late apoptotic cells at 100 uM preincubated for 0.5 hrs followed by H2O2 addition measured after 2 hrs by Annexin V-FITC/propidium iodide staining based flow cytometry (reference value: 57.5%); format: functional
PC-12 [13] = experiment: Cytoprotective activity against H2O2-induced oxidative damage in rat PC12 cells assessed as cell viability at 100 uM preincubated for 0.5 hrs followed by H2O2 addition measured after 2 hrs by MTT assay relative to control; format: functional; conditions: read-out: Activity
Summary of the method: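 PC12 cells in RPMI-1640 with 10% FBS, plated at 5×10^5 per well, 24 h. Compound in DMSO added 0.5 h before 100 µM H2O2, then 2 h injury. MTT for 4 h, formazan dissolved in DMSO, OD 490 nm. Viability normalised to DMSO controls (100%). Mean of three independent experiments.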

PC-12 [14] = experiment: Cytotoxicity against rat PC12 cells assessed as effect on cell viability at 100 uM after 48 hrs by MTT assay; format: cell-based; conditions: pc-12, 48 h
Summary of the method: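 Rat PC12 cells at 5×10^5 per well, grown 24 h, then exposed 48 h to compound in DMSO. MTT added for 4 h, formazan dissolved in DMSO, absorbance 490 nm. Viability relative to DMSO-treated controls. Triplicate tests.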

| SMILES | Activity [1] [mgequiv/mmol] | other results |
| --- | --- | --- |
| O=c1cc(-c2ccc(O)cc2)oc2cc(O)c(-c3ccc(O)c(O)c3)c(O)c12 | 276 |  |
| O=C1CC(c2ccc(O)cc2)Oc2c1c(O)cc1oc3cc(O)c(O)cc3c21 (racemic) | 224 |  |
| O=C1/C(=C/c2ccc(O)c(O)c2)Oc2c1c(O)cc1oc3cc(O)c(O)cc3c21 | 260 |  |
| O=C1/C(=C/c2ccc(O)c(O)c2)Oc2c1c(O)cc(O)c2-c1ccc(O)c(O)c1 | 318 | Activity (PC-12 [2]): 0.4%; Activity (PC-12 [3]): 3.5%; Activity (PC-12 [4]): Active; Activity (PC-12 [5]): 95.6%; Activity (PC-12 [6]): Active; Activity (PC-12 [7]): 2.4%; Activity (PC-12 [8]): 4.1%; Activity (PC-12 [9]): 0.4%; Activity (PC-12 [10]): 93.6% |
| O=C1/C(=C/c2ccc(O)cc2)Oc2c1c(O)cc1oc3cc(O)c(O)cc3c21 | 270 |  |
| O=C1/C(=C/c2ccccc2)Oc2c1c(O)cc(O)c2-c1ccc(O)c(O)c1 | 269 |  |
| O=C1/C(=C/c2ccc(O)cc2)Oc2c1c(O)cc(O)c2-c1ccc(O)c(O)c1 | 263 |  |
| O=C1/C(=C/c2ccc(O)cc2)Oc2cc3oc4cc(O)c(O)cc4c3c(O)c21 | 264 |  |
| O=c1cc(-c2ccc(O)cc2)oc2c(-c3ccc(O)c(O)c3)c(O)cc(O)c12 | 271 |  |
| O=c1cc(-c2ccc(O)cc2)oc2cc3oc4cc(O)c(O)cc4c3c(O)c12 | 116 |  |
| O=C1c2c(O)cc3oc4cc(O)c(O)cc4c3c2OC1Cc1ccc(O)cc1 (centres undefined) | 248 |  |
| O=C(O)c1cc(O)c(O)c(O)c1 [GALLIC ACID] | 333 | Activity (PC-12 [2]): 1.7%; Activity (PC-12 [3]): 10%; Activity (PC-12 [4]): Active; Activity (PC-12 [5]): 96.7%; Activity (PC-12 [6]): Active; Activity (PC-12 [7]): 2.5%; Activity (PC-12 [11]): 0.7%; Activity (PC-12 [12]): 2.1%; Activity (PC-12 [9]): 0.4%; Activity (PC-12 [10]): 85.8% |
| O=C1c2c(O)cc(O)c(-c3ccc(O)c(O)c3)c2OC1Cc1ccc(O)c(O)c1 (centres undefined) | 376 | viability at 100 µM (PC-12 [13]): 100% |
| O=C1c2c(cc3oc4cc(O)c(O)cc4c3c2O)OC1Cc1ccc(O)cc1 (centres undefined) | 253 |  |
| O=C1c2c(cc3oc4cc(O)c(O)cc4c3c2O)OC1Cc1ccccc1 (centres undefined) | 227 |  |
| O=C1/C(=C/c2ccc(O)c(O)c2)Oc2cc(O)c(-c3ccc(O)c(O)c3)c(O)c21 | 372 | viability at 100 µM (PC-12 [13]): 100% |
| O=C1c2c(O)cc3oc4cc(O)c(O)cc4c3c2OC1Cc1ccccc1 (centres undefined) | 262 |  |
| O=C1/C(=C/c2ccccc2)Oc2c1c(O)cc1oc3cc(O)c(O)cc3c21 | 116 |  |
| O=C1c2c(cc(O)c(-c3ccc(O)c(O)c3)c2O)OC1Cc1ccc(O)c(O)c1 (centres undefined) | 394 |  |
| O=C1c2c(O)cc3oc4cc(O)c(O)cc4c3c2OC1Cc1ccc(O)c(O)c1 (centres undefined) | 373 |  |
| O=C1/C(=C/c2ccc(O)cc2)Oc2cc(O)c(-c3ccc(O)c(O)c3)c(O)c21 | 241 |  |
| O=C1/C(=C/c2ccccc2)Oc2cc(O)c(-c3ccc(O)c(O)c3)c(O)c21 | 237 |  |
| O=C1c2c(cc3oc4cc(O)c(O)cc4c3c2O)OC1Cc1ccc(O)c(O)c1 (centres undefined) | 396 | Activity (PC-12 [14]): Toxic |
| O=c1cc(-c2ccc(O)cc2)oc2c1c(O)cc1oc3cc(O)c(O)cc3c12 | 137 |  |
| O=C1/C(=C/c2ccccc2)Oc2cc3oc4cc(O)c(O)cc4c3c(O)c21 | 134 |  |
| O=C1CC(c2ccc(O)cc2)Oc2cc3oc4cc(O)c(O)cc4c3c(O)c21 (racemic) | 260 |  |
| O=C1/C(=C/c2ccc(O)c(O)c2)Oc2cc3oc4cc(O)c(O)cc4c3c(O)c21 | 277 |  |
